# Compounds with a hit are over-represented: about 2.8% of the library has one in this group of screens.
# m5-HT2A agonist – mouse Htr2a agonists via beta-arrestin recruitment, primary screen, cell-based, luminescence | CHO-K1 mHTR2A beta-arrestin complementation; percent of 30 µM serotonin response | 360,000 compounds, 0.66% hits | AID 624169, 2012 | activation, % at 7.6 µM | 5-hydroxytryptamine receptor 2A (Mus musculus), P35363;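 active = activation above a run cutoff, the mean activation of all tested compounds plus 3 SD, cut at about 14% in these data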
# EBI2 antag – EBI2 receptor antagonists, beta-arrestin recruitment, primary screen, cell-based, luminescence, 7a,25-OHC stimulation, uHTS. G-protein coupled receptor 183 (Homo sapiens), P32249. 7a,25-OHC stimulated. inhibition, % at 5 µM. 360,000 compounds, 0.81% hits; in the data active = inhibition above about 38%;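 also: enzyme fragment complementation signal reports receptor beta-arrestin coupling in cells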
# MC4R antagonist – MC4R antagonists of cAMP signaling, primary screen, cell-based, TR-FRET, antagonist arm of biased-ligand search. Melanocortin receptor 4 (Homo sapiens), P32245. MC4R-expressing cells, MTII-stimulated cAMP, LANCE TR-FRET. inhibition, % at 6.5 µM. 360,000 compounds, 0.48% hits;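 active = inhibition above its plate's cutoff, the mean of tested wells on that plate plus 3 SD, cut at about 29% in these data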
# Target sequence (P32245 whole entry, looked up): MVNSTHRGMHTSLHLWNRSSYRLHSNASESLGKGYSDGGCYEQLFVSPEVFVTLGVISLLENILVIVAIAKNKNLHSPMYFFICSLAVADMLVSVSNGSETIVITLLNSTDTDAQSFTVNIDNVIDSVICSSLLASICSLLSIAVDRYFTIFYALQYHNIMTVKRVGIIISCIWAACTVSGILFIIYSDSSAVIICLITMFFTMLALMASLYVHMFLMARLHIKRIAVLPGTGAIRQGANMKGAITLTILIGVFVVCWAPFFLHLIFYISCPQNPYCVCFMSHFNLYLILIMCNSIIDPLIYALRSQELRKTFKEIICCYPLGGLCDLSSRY
#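 Assay system: human MC4R-expressing U2OS cells; reagent: Melanotan II stimulation of cells; dosing: 6.5 µM single dose; timing: compound 30 min, challenge 1 h, detection 1 h; signal: TR-FRET cAMP assay; replicates: one well per compound, no replicates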
# MC4R barr agon – MC4R agonists recruiting beta-arrestin, primary screen, cell-based, luminescence, agonist arm of biased-ligand search; U2OS MC4R beta-arrestin complementation; percent of melanotan II response, DMSO zero; activation, % at 8.9 µM; 360,000 compounds, 0.98% hits; AID 540308, 2011;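 active = activation above a per-plate cutoff, the mean activation of sample wells on that plate plus 3 SD, cut at about 8% in these data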
# EBI2 conf – EBI2 antagonist hit retest, beta-arrestin, confirmation, cell-based, single concentration, luminescence, 7a,25-OHC stimulation; shares compounds with EBI2 antag; 7a,25-OHC antagonism; inhibition, % at 5 µM; 2,400 compounds, 29% hits; AID 651997, 2013;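 active = inhibition of at least 50%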
# EBI2 agonist – EBI2 agonist activity of antagonist hits, confirmation, counter-screen for EBI2 antagonist project, cell-based, single concentration, agonist mode, luminescence | shares compounds with EBI2 antag | EBI2-expressing cells, 60 min; 0% vehicle, 100% 7α,25-dihydroxycholesterol control | activation, % at 5 µM | 2,400 tested, under 10 active;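 active = activation of at least 50%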
# bGal cs – E. coli beta-galactosidase enzyme inhibition, confirmation, counter-screen for EBI2 antagonist project, biochemical, luminescence, single concentration. shares compounds with EBI2 antag. purified beta-galactosidase, luminescent Galacton Star, 15 min. inhibition, % at 5 µM. 2,400 compounds, 1% hits. AID 652176, 2013;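 active = replicate-average signal at least 3 plate SD below neutral wells, shown as high inhibition, flagging enzyme-inhibiting false positives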;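 also: higher means stronger loss of beta-gal luminescence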
# A number is an active result; - = inactive; . = no result given.
SMILES,m5-HT2A agonist,EBI2 antag,MC4R antagonist,MC4R barr agon,EBI2 conf,EBI2 agonist,bGal cs
Cc1[nH]c2ccc(-c3nnc(SCC(=O)N4CCCc5ccccc54)o3)cc2c1C,-,50.9,-,-,-,-,-
CCOC(=O)C1CCN(C(=O)COc2ccc3c(c2)OCO3)CC1,-,-,-,-,.,.,.
O=C(OCC(=O)N1CCCc2ccccc21)c1cnc(Cl)c(Cl)c1,-,43,-,-,-,-,-
O=C(c1ccc(-c2cc(Cl)ccc2Cl)o1)N1CCOCC1,-,-,-,-,.,.,.
O=C(NC(c1ccc(Cl)cc1)c1ccsc1)C1CCN(CCOc2ccc(Cl)cc2)CC1 (configuration not stated),-,-,-,-,.,.,.
COCCNc1nc(-c2ccc(OC)cc2C)c2sc(-c3ccccc3)cc2n1,-,42,-,-,-,-,-
O=C(Nc1ccc(S(=O)(=O)N2CCCCC2)cc1)C1CC(=O)N(c2ccc(Cl)cc2)C1 (configuration not stated),-,89,-,-,56,-,-
O=C(NC1CCN(S(=O)(=O)c2ccc(F)cc2)CC1)c1cccc(F)c1,-,-,-,-,.,.,.
Cc1ccc(C(=O)Nc2ccc(NC(=O)c3cccs3)cc2)cc1[N+](=O)[O-],-,-,-,-,.,.,.
C/C(=N\NC(=O)c1ccc(F)cc1)c1ccccn1,-,64.1,-,-,84.0,-,-
O=C(COc1ccc(Br)cc1Cl)N1CCN(c2ncccn2)CC1,-,-,-,-,.,.,.
O=C(/C=C/c1ccc(F)cc1)N1CCN(c2ncccn2)CC1,-,93,-,-,78,-,-
CNc1ccccc1C(=O)OCC(=O)N1CCc2ccccc2C1,-,-,-,-,.,.,.
O=C(COc1ccc(Cl)cc1)N1CCN(c2ncccn2)CC1,-,73,-,-,58,-,-
CCCCN(C(C)=O)c1c(CC)nc2ccc(C(=O)NCc3cccs3)cn12,-,-,-,-,.,.,.
NC(=N\N=Cc1ccccc1)/C(N)=N/N=Cc1ccccc1,-,48.5,-,-,-,-,-
COc1ccc([C@H]2CC(=O)C=C(c3ccccc3)C2)cc1,-,41,-,-,-,-,-
CCOC(=O)C1C(=O)CC(=O)C(C(=O)OCC)C1c1ccc(O)cc1 (configuration not stated),-,-,-,-,.,.,.
COc1ccc(-c2sc3ccc(N4CCOCC4)cc3c2C#Cc2ccsc2)cc1,-,-,-,-,.,.,.
O[C@@H]1C[C@H](c2ccc(Cl)cc2)N(Cc2cccs2)C[C@H]1n1cc(-c2ccc(F)cc2)nn1,-,-,-,-,.,.,.
COc1cc(/C=N/OCC(=O)NC23CC4CC(CC(C4)C2)C3)ccc1OCc1ccccc1,-,44.7,-,-,-,-,-
Cc1ccccc1OCC(=O)N/N=C/c1ccco1,-,-,-,-,.,.,.
O=C(COc1ccccc1)N1CCN(c2ncccn2)CC1,-,-,-,-,.,.,.
COc1ccc(-c2c(C#N)c(N)nc3sc(C(=O)c4ccccc4)c(N)c23)cc1,-,49,-,-,-,-,-
Cc1cc(C2=CC(=O)C[C@H](c3ccc(F)cc3)C2)ccc1F,-,49,-,-,-,-,-
Cc1nc(SCC(=O)O)c(C#N)c(-c2ccco2)c1C(=O)N(C)C,-,-,-,-,.,.,.
CC(=O)Nc1ccc2nc(SCC(=O)Nc3ccc(N4CCOCC4)c(Cl)c3)sc2c1,-,-,-,-,.,.,.
CN(C)CCOc1ccc2c(c1)C(=O)C(=Cc1ncc([N+](=O)[O-])n1C)C2,-,-,-,-,.,.,.
COc1ccc(S(=O)(=O)N2CCN(C(=O)COc3ccc(C)c(C)c3)CC2)cc1OC,-,77,-,-,-,-,-

# Assay outcomes: PubChem, several laboratories
